Values after ≈ are worked out from the molar mass of the structure shown.
Legend:
[1] = test system: Staphylococcus aureus; experiment: Antibacterial activity against Staphylococcus aureus GIORGIO after 16 hrs at 36 degC by microdilution method; format: functional
How it was run: (§1)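 Broth microdilution in Mueller-Hinton broth, following NCCLS/CLSI. Stock solutions were serially diluted 2-fold to the final test concentrations. The MIC was the lowest concentration that prevented visible growth after incubation at 36 °C. Mupirocin and amoxicillin were reference antibiotics run by the same method.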

[2] = test system: Staphylococcus aureus; experiment: Antibacterial activity against Staphylococcus aureus SP-N2 after 16 hrs at 36 degC by microdilution method; format: functional
How it was run: (§2)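 Broth microdilution per CLSI in Mueller-Hinton broth for staphylococci. Stock solutions were diluted in a 2-fold serial series to final test concentrations. The MIC was read as the lowest concentration that prevented visible bacterial growth after incubation at 36 °C. Mupirocin and amoxicillin were run by the same method as references.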

[3] = test system: Staphylococcus aureus; experiment: Antibacterial activity against Staphylococcus aureus ATCC 6538P after 16 hrs at 36 degC by microdilution method; format: functional; how it was run: as §1
[4] = test system: Staphylococcus aureus; experiment: Antibacterial activity against Staphylococcus aureus ATCC 25923 after 16 hrs at 36 degC by microdilution method; format: functional; settings: ATCC 25923, 16 h; how it was run: as §1
[5] = test system: Staphylococcus aureus; experiment: Antibacterial activity against Staphylococcus aureus ATCC 10537 after 16 hrs at 36 degC by microdilution method; format: functional; settings: ATCC 10537, 16 h; how it was run: as §1
[6] = test system: Enterococcus faecium; experiment: Antibacterial activity against Enterococcus faecium ATCC 10541 after 16 hrs at 36 degC by microdilution method; format: functional; settings: ATCC 10541, 16 h
How it was run: (§3)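 Broth microdilution in Brain Heart Infusion broth, following NCCLS/CLSI. Test compounds were serially diluted 2-fold from stock. The MIC was the lowest concentration with no visible bacterial growth after incubation at 36 °C. Mupirocin and amoxicillin were tested the same way as references.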

[7] = test system: Enterococcus faecalis; experiment: Antibacterial activity against Enterococcus faecalis ATCC 19433 after 16 hrs at 36 degC by microdilution method; format: functional; settings: ATCC 19433, 16 h; how it was run: as §3
[8] = Inhibition of Staphylococcus aureus methionyl-tRNA synthetase assessed as decrease in [35S]methionyl-tRNA generation
[9] = test system: Staphylococcus epidermidis; experiment: Antibacterial activity against Staphylococcus epidermidis ATCC 12228 after 16 hrs at 36 degC by microdilution method; format: functional; settings: ATCC 12228, 16 h; how it was run: as §1
[10] = test system: Enterococcus faecalis; experiment: Antibacterial activity against Enterococcus faecalis ATCC 29212 after 16 hrs at 36 degC by microdilution method; format: functional; settings: ATCC 29212, 16 h; how it was run: as §3
[11] = test system: Staphylococcus aureus; experiment: Antibacterial activity against Staphylococcus aureus Smith after 16 hrs at 36 degC by microdilution method; format: functional; how it was run: as §1
[12] = test system: Staphylococcus aureus; experiment: Antibacterial activity against methicillin-resistant Staphylococcus aureus KS2007-6 after 16 hrs at 36 degC by microdilution method; format: functional; how it was run: as §2

Structure (SMILES)	MIC [1]	MIC [2]	MIC [3]	MIC [4]	MIC [5]	MIC [6]	MIC [7]	IC50 [8]	MIC [9]	MIC [10]	MIC [11]	MIC [12]
NC(CNCc1ccc(Cl)c(Cl)c1)CNc1cc(=O)c2ccccc2[nH]1 (centres undefined)	64 µg/mL (≈ 164 µM)	64 µg/mL (≈ 164 µM)	64 µg/mL (≈ 164 µM)	64 µg/mL (≈ 164 µM)	64 µg/mL (≈ 164 µM)	16 µg/mL (≈ 40.9 µM)	64 µg/mL (≈ 164 µM)	137 nM	32 µg/mL (≈ 81.8 µM)	64 µg/mL (≈ 164 µM)	64 µg/mL (≈ 164 µM)	64 µg/mL (≈ 164 µM)
CCOC(CNCc1ccc(Cl)c(Cl)c1)CNc1cc(=O)c2ccccc2[nH]1 (centres undefined)	16 µg/mL (≈ 38.1 µM)	16 µg/mL (≈ 38.1 µM)	8 µg/mL (≈ 19 µM)	16 µg/mL (≈ 38.1 µM)	16 µg/mL (≈ 38.1 µM)	1 µg/mL (≈ 2.38 µM)	4 µg/mL (≈ 9.52 µM)	30.3 nM	8 µg/mL (≈ 19 µM)	4 µg/mL (≈ 9.52 µM)	16 µg/mL (≈ 38.1 µM)	8 µg/mL (≈ 19 µM)
CC(C)OC(CNCc1ccc(Cl)c(Cl)c1)CNc1cc(=O)c2ccccc2[nH]1 (centres undefined)	32 µg/mL (≈ 73.7 µM)	16 µg/mL (≈ 36.8 µM)	16 µg/mL (≈ 36.8 µM)	16 µg/mL (≈ 36.8 µM)	16 µg/mL (≈ 36.8 µM)	2 µg/mL (≈ 4.6 µM)	4 µg/mL (≈ 9.21 µM)	91 nM	16 µg/mL (≈ 36.8 µM)	4 µg/mL (≈ 9.21 µM)	16 µg/mL (≈ 36.8 µM)	8 µg/mL (≈ 18.4 µM)
O=C(OC(CNCc1ccc(Cl)c(Cl)c1)CNc1cc(=O)c2ccccc2[nH]1)c1ccccc1 (centres undefined)	32 µg/mL (≈ 64.5 µM)	32 µg/mL (≈ 64.5 µM)	32 µg/mL (≈ 64.5 µM)	64 µg/mL (≈ 129 µM)	64 µg/mL (≈ 129 µM)	8 µg/mL (≈ 16.1 µM)	16 µg/mL (≈ 32.2 µM)	69.4 nM	16 µg/mL (≈ 32.2 µM)	16 µg/mL (≈ 32.2 µM)	32 µg/mL (≈ 64.5 µM)	32 µg/mL (≈ 64.5 µM)
O=c1cc(NCC(CO)CNCc2ccc(Cl)c(Cl)c2)[nH]c2ccccc12 (centres undefined)	64 µg/mL (≈ 158 µM)	16 µg/mL (≈ 39.4 µM)	16 µg/mL (≈ 39.4 µM)	64 µg/mL (≈ 158 µM)	32 µg/mL (≈ 78.8 µM)	2 µg/mL (≈ 4.92 µM)	8 µg/mL (≈ 19.7 µM)	11.9 nM	16 µg/mL (≈ 39.4 µM)	8 µg/mL (≈ 19.7 µM)	32 µg/mL (≈ 78.8 µM)	16 µg/mL (≈ 39.4 µM)
COCC(CNCc1ccc(Cl)c(Cl)c1)CNc1cc(=O)c2ccccc2[nH]1 (centres undefined)	16 µg/mL (≈ 38.1 µM)	8 µg/mL (≈ 19 µM)	4 µg/mL (≈ 9.52 µM)	16 µg/mL (≈ 38.1 µM)	8 µg/mL (≈ 19 µM)	0.125 µg/mL (≈ 0.297 µM)	0.5 µg/mL (≈ 1.19 µM)	15 nM	4 µg/mL (≈ 9.52 µM)	0.5 µg/mL (≈ 1.19 µM)	8 µg/mL (≈ 19 µM)	4 µg/mL (≈ 9.52 µM)
C=CCOC(CNCc1ccc(Cl)c(Cl)c1)CNc1cc(=O)c2ccccc2[nH]1 (centres undefined)	16 µg/mL (≈ 37 µM)	8 µg/mL (≈ 18.5 µM)	8 µg/mL (≈ 18.5 µM)	8 µg/mL (≈ 18.5 µM)	16 µg/mL (≈ 37 µM)	1 µg/mL (≈ 2.31 µM)	2 µg/mL (≈ 4.63 µM)	29.4 nM	4 µg/mL (≈ 9.25 µM)	2 µg/mL (≈ 4.63 µM)	8 µg/mL (≈ 18.5 µM)	4 µg/mL (≈ 9.25 µM)
CN(C)C(CNc1cc(=O)c2ccccc2[nH]1)CN(Cc1ccc(Cl)c(Cl)c1)Cc1ccc(Cl)c(Cl)c1 (centres undefined)	> 64 µg/mL	> 64 µg/mL	> 64 µg/mL	> 64 µg/mL	> 64 µg/mL	> 64 µg/mL	> 64 µg/mL	131 nM	> 64 µg/mL	> 64 µg/mL	> 64 µg/mL	
CC(C)(C)OC(=O)NC(CNCc1ccc(Cl)c(Cl)c1)CNc1cc(=O)c2ccccc2[nH]1 (centres undefined)	32 µg/mL (≈ 65.1 µM)	32 µg/mL (≈ 65.1 µM)	32 µg/mL (≈ 65.1 µM)	32 µg/mL (≈ 65.1 µM)	32 µg/mL (≈ 65.1 µM)	8 µg/mL (≈ 16.3 µM)	32 µg/mL (≈ 65.1 µM)	103 nM	32 µg/mL (≈ 65.1 µM)	32 µg/mL (≈ 65.1 µM)	32 µg/mL (≈ 65.1 µM)	32 µg/mL (≈ 65.1 µM)
CN(C)C(CNCc1ccc(Cl)c(Cl)c1)CNc1cc(=O)c2ccccc2[nH]1 (centres undefined)	> 64 µg/mL	64 µg/mL (≈ 153 µM)	> 64 µg/mL	> 64 µg/mL	64 µg/mL (≈ 153 µM)	8 µg/mL (≈ 19.1 µM)	16 µg/mL (≈ 38.2 µM)	39.6 nM	32 µg/mL (≈ 76.3 µM)	16 µg/mL (≈ 38.2 µM)	64 µg/mL (≈ 153 µM)	64 µg/mL (≈ 153 µM)
O=c1cc(NCC(CNCc2ccc(Cl)c(Cl)c2)OCc2ccccc2)[nH]c2ccccc12 (centres undefined)	4 µg/mL (≈ 8.29 µM)	4 µg/mL (≈ 8.29 µM)	4 µg/mL (≈ 8.29 µM)	4 µg/mL (≈ 8.29 µM)	4 µg/mL (≈ 8.29 µM)	0.5 µg/mL (≈ 1.04 µM)	2 µg/mL (≈ 4.15 µM)	24.7 nM	2 µg/mL (≈ 4.15 µM)	2 µg/mL (≈ 4.15 µM)	4 µg/mL (≈ 8.29 µM)	2 µg/mL (≈ 4.15 µM)
O=c1cc(NCCCNCc2ccc(Cl)c(Cl)c2)[nH]c2ccccc12	32 µg/mL (≈ 85 µM)	8 µg/mL (≈ 21.3 µM)	4 µg/mL (≈ 10.6 µM)	16 µg/mL (≈ 42.5 µM)	16 µg/mL (≈ 42.5 µM)	0.5 µg/mL (≈ 1.33 µM)	2 µg/mL (≈ 5.32 µM)	3.4 nM	8 µg/mL (≈ 21.3 µM)	2 µg/mL (≈ 5.32 µM)	16 µg/mL (≈ 42.5 µM)	8 µg/mL (≈ 21.3 µM)
CC1(C)S[C@@H]2[C@H](NC(=O)[C@H](N)c3ccc(O)cc3)C(=O)N2[C@H]1C(=O)O [AMOXICILLIN]	0.125 µg/mL (≈ 0.342 µM)	0.25 µg/mL (≈ 0.684 µM)	0.125 µg/mL (≈ 0.342 µM)	0.25 µg/mL (≈ 0.684 µM)	0.125 µg/mL (≈ 0.342 µM)	8 µg/mL (≈ 21.9 µM)	64 µg/mL (≈ 175 µM)		0.125 µg/mL (≈ 0.342 µM)	64 µg/mL (≈ 175 µM)	0.125 µg/mL (≈ 0.342 µM)	0.25 µg/mL (≈ 0.684 µM)
C/C(=C\C(=O)OCCCCCCCCC(=O)O)C[C@@H]1OC[C@H](C[C@@H]2O[C@H]2[C@@H](C)[C@H](C)O)[C@@H](O)[C@H]1O [MUPIROCIN]	0.25 µg/mL (≈ 0.499 µM)	> 64 µg/mL	0.5 µg/mL (≈ 0.999 µM)	0.25 µg/mL (≈ 0.499 µM)	0.25 µg/mL (≈ 0.499 µM)	1 µg/mL (≈ 2 µM)	1 µg/mL (≈ 2 µM)		2 µg/mL (≈ 3.99 µM)	2 µg/mL (≈ 3.99 µM)	0.25 µg/mL (≈ 0.499 µM)	
